The test system of one assay is MM.1S cells. As to the kind of experiment: Cell viability assay. The format is cell-based. The settings on record: Homo sapiens, MM1.S, 24 h, read-out: EC50 (cell viability). Put shortly: (§1)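 Cells kept in RPMI 1640 with 10% heat-inactivated FBS and penicillin/streptomycin at 37°C, 5% CO2. Plated 24 h before a 24 h exposure to test compound diluted from DMSO stock; vehicle controls got 1% DMSO. CellTiter-Glo added, equilibrated 5 min at 37°C, luminescence read at 470 nm (1 s). Survival as % of untreated control; EC50 from 3- or 4-parameter nonlinear regression.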

Another assay relates to MM.1S BzR cells. Nature of the assay: Cell viability assay. Type of assay: cell-based. The following applies: Homo sapiens, MM1.S, 24 h, read-out: EC50 (cell viability).
The next assay deals with U266 cells. Nature of the assay: Cell viability assay. The format is cell-based. The following applies: Homo sapiens, U-266, 24 h, read-out: EC50 (cell viability). The procedure, abridged: as §1
Another assay relates to U266 BzR cells. Nature of the assay: Cell viability assay. The format is cell-based. The following applies: Homo sapiens, U-266, 24 h, read-out: EC50 (cell viability).
In a further assay the test system is Granta cells. Nature of the assay: Cell viability assay. The format is cell-based. The following applies: 24 h, read-out: EC50 (cell viability). Put shortly: as §1
In the next assay the test system is Granta BzR cells. As to the kind of experiment: Cell viability assay. The format is cell-based. The following applies: 24 h, read-out: EC50 (cell viability).
A further assay relates to Mino cells. Nature of the assay: Cell viability assay. The format is cell-based. The following applies: Homo sapiens, 24 h, read-out: EC50 (cell viability). Put shortly:
as §1

The subject of a further assay is Mino BzR cells. As to the kind of experiment: Cell viability assay. The settings on record: Homo sapiens, 24 h, read-out: EC50 (cell viability). The format is cell-based.
Assay [1] has as its target C-L (β1) proteasomal sub-catalytic activity (Homo sapiens, UniProt P28072). As to the kind of experiment: Cell-based proteasome activity assay. The settings on record: Ki50 C-L (β1), 24 h treatment.
Assay [2] deals with T-L (β2) proteasomal sub-catalytic activity (Homo sapiens, UniProt Q99436). Nature of the assay: Cell-based proteasome activity assay. The following applies: Ki50 T-L (β2), 24 h treatment.

Structures are written as SMILES.

With `CC(C)C[C@H](NC(=O)[C@H](CCc1ccccc1)NC(=O)CN1CCOCC1)C(=O)N[C@@H](Cc1ccccc1)C(=O)N[C@@H](CC(C)C)C(=O)[C@@]1(C)CO1` [CAR, carfilzomib], the 50% effective concentration (EC50) (commonly the concentration that produces a half-maximal response) was 5.5 ± 0.2 nM in the assay with MM.1S cells; 27.7 ± 1.6 nM with MM.1S BzR cells; 6.9 ± 0.5 nM with U266 cells; 10.9 ± 1.4 nM in the assay with U266 BzR cells; 11.7 ± 0.3 nM in the assay on Granta cells; 24.2 ± 1.4 nM in the assay on Granta BzR cells. In addition, the figures for the EC50 in the assay on Mino cells and with Mino BzR cells were 6.3 ± 0.3 nM and 20.7 ± 0.7 nM, respectively.
For the compound `CC(C)C[C@H](NC(=O)CNC(=O)c1cc(Cl)ccc1Cl)B(O)O` [IXA, ixazomib], the inhibitory constant (Ki) (as a rule, the dissociation constant of the complex between target and ligand, obtained from inhibition or displacement) in assay [1] (ARD cells) was determined as 19.6 ± 8.32 nM; in assay [1] (MM.1R cells), 7.41 ± 1.59 nM; in [1] (U266 cells) it was 16.1 ± 4.01 nM; in assay [2] (ARD cells) it was 92.8 ± 19.1 nM; in [2] (MM.1R cells), 29.3 ± 7.83 nM; in [2] (U266 cells), 74.9 ± 16.8 nM. Besides, the EC50 with MM.1S cells came to 25.5 ± 0.9 nM; in the assay with MM.1S BzR cells it was 449 ± 23 nM; in the assay with U266 cells, 34.7 ± 2.1 nM; with U266 BzR cells, 169 ± 15 nM; in the assay on Granta cells, 147 ± 12 nM; in the assay on Granta BzR cells, 774 ± 150 nM. Moreover, the EC50 turned out to be 97.6 ± 4.6 nM in the assay with Mino cells and 336 ± 30 nM in the assay with Mino BzR cells.
Turning to `CC(C)C[C@H](NC(=O)[C@H](Cc1ccccc1)NC(=O)c1cnccn1)B(O)O` [BTZ, bortezomib], the EC50 with MM.1S cells is 2.31 ± 0.03 nM; in the assay with MM.1S BzR cells, 28.4 ± 0.6 nM; with U266 cells, 2.7 ± 0.2 nM; with U266 BzR cells it was 14.1 ± 2 nM; in the assay with Granta cells, 14.9 ± 1.6 nM; with Granta BzR cells, 51.5 ± 9.3 nM. Besides, the 50% effective concentration (EC50) in the assay on Mino cells amounted to 10 ± 0.4 nM; in the assay on Mino BzR cells it was 23.4 ± 1.1 nM.

(Values after publication PMC6937391 (Leukemia research, 2019).)
